{"source": "ChEMBL document CHEMBL5705891", "about": "“Small-molecule kinase inhibitors provide insight into Mps1 cell cycle function” (Nat Chem Biol, 2010)", "key": {"[1]": {"biological_target": "Ribosomal protein S6 kinase alpha-6 (Homo sapiens) (UniProt Q9UK32)", "assay": "Inhibition of RPS6KA6 kinase domain 2 (unknown origin) assessed as residual enzyme activity at 10 uM by Ambit kinase binding assay relative to control"}, "[2]": {"biological_target": "Serine/threonine-protein kinase 24 (Homo sapiens) (UniProt Q9Y6E0)", "assay": "Inhibition of MST3 (unknown origin) assessed as residual enzyme activity at 10 uM by Ambit kinase binding assay relative to control"}, "[3]": {"biological_target": "Tyrosine-protein kinase Blk (Homo sapiens) (UniProt P51451)", "sequence (P51451 2-505 limits assumed)": "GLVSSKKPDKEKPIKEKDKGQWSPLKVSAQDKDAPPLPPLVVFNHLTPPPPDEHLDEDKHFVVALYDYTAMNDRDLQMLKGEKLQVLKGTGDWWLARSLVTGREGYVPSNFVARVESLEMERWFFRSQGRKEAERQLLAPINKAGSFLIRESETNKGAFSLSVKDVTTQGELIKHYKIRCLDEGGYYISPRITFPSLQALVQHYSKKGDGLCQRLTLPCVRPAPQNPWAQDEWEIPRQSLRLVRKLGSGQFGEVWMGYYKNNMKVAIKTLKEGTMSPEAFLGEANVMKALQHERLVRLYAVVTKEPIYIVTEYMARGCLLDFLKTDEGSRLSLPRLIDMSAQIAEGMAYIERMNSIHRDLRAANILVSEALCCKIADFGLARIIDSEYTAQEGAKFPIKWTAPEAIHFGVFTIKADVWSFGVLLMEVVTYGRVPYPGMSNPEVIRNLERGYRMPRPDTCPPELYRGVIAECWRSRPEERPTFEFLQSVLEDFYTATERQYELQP", "assay": "Inhibition of BLK (unknown origin) assessed as residual enzyme activity at 10 uM by Ambit kinase binding assay relative to control"}, "[4]": {"biological_target": "AP2-associated protein kinase 1 (Homo sapiens) (UniProt Q2M2I8)", "assay": "Inhibition of AAK1 (unknown origin) assessed as residual enzyme activity at 10 uM by Ambit kinase binding assay relative to control"}, "[5]": {"biological_target": "Serine/threonine-protein kinase 38-like (Homo sapiens) (UniProt Q9Y2H1)", "assay": "Inhibition of NDR2 (unknown origin) assessed as residual enzyme activity at 10 uM by Ambit kinase binding assay relative to control"}, "[6]": {"biological_target": "Leukocyte tyrosine kinase receptor (Homo sapiens, UniProt P29376)", "assay": "Inhibition of LTK (unknown origin) assessed as residual enzyme activity at 10 uM by Ambit kinase binding assay relative to control"}, "[7]": {"biological_target": "Bone morphogenetic protein receptor type-2 (Homo sapiens) (UniProt Q13873)", "sequence (Q13873 whole entry)": "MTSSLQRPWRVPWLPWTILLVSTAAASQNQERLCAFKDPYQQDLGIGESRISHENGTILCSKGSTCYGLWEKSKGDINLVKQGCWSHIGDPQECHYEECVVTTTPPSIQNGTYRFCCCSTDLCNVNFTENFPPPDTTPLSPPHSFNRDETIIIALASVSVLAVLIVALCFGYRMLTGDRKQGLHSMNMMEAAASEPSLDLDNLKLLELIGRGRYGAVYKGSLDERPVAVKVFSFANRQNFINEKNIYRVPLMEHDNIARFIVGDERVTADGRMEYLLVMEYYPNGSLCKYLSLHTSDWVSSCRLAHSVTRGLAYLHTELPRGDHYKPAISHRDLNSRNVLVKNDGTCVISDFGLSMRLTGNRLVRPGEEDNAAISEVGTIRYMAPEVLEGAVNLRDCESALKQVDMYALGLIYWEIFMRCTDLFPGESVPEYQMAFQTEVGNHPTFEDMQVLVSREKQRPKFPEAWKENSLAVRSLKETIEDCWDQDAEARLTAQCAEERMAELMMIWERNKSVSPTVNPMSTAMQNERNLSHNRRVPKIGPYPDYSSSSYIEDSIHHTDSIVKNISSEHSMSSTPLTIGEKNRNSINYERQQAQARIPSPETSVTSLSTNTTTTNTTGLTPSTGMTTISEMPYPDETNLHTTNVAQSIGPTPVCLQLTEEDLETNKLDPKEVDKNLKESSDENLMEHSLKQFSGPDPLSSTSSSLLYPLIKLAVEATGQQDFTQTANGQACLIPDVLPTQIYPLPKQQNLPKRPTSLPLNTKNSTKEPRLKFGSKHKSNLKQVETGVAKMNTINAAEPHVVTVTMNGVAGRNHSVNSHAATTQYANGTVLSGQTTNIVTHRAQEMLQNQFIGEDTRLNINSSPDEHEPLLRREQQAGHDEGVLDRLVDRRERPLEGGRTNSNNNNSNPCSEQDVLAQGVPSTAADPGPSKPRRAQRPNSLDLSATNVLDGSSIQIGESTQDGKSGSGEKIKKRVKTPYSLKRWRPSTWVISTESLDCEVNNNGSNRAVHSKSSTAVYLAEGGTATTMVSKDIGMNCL", "assay": "Inhibition of BMPR2 (unknown origin) assessed as residual enzyme activity at 10 uM by Ambit kinase binding assay relative to control"}, "[8]": {"biological_target": "Serine/threonine-protein kinase pim-3 (Homo sapiens) (UniProt Q86V86)", "assay": "Inhibition of PIM3 (unknown origin) assessed as residual enzyme activity at 10 uM by Ambit kinase binding assay relative to control"}, "[9]": {"biological_target": "Serine/threonine-protein kinase pim-1 (Homo sapiens) (UniProt P11309)", "sequence (P11309 whole entry, looked up)": "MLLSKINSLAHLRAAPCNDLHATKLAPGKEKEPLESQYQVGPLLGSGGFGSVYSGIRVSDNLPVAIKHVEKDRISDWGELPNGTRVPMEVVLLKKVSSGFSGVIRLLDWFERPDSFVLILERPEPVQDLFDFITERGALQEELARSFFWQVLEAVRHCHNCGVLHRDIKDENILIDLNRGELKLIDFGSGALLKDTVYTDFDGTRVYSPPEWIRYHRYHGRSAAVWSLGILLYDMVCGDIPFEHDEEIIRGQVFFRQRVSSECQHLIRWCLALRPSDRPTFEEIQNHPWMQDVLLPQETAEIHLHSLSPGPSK", "assay": "Inhibition of PIM1 (unknown origin) assessed as residual enzyme activity at 10 uM by Ambit kinase binding assay relative to control"}, "U2OS [10]": {"system": "U2OS", "assay": "Effect on thymidine-treated human U2OS cell populations after one cell doubling at 10 uM incubated for 4 hrs followed by thymidine release by immunofluorescence imaging analysis", "type": "functional, cell-based"}, "[11]": {"biological_target": "T1, Protein-tyrosine kinase 2-beta (Homo sapiens, UniProt Q14289)", "assay": "Inhibition of PTK2B (unknown origin) assessed as residual enzyme activity at 10 uM by Ambit kinase binding assay relative to control"}, "[12]": {"assay": "Inhibition of Mps1 in Potoroo PTK2 cells expressing EyFP-tagged human Mad2 assessed as reduction in time spent in mitosis at 10 uM incubated for 1 hr by fluorescence based imaging analysis relative to control", "parameters": "species or system Pt K2", "conditions": "Potorous tridactylus", "procedure,_shortened": "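Randomly cycling PtK2 cells stably expressing hsMad2-EYFP were pretreated 1 h with 10 μM inhibitor, DMSO or no treatment. Time-lapse imaging at 37°C, 5% CO₂ scored mitotic duration from NEB to NER. Average time was reported (N=26–29); 95% CI; Student's t test.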"}, "[13]": {"biological_target": "Ribosomal protein S6 kinase alpha-1 (Homo sapiens) (UniProt Q15418)", "assay": "Inhibition of RPS6KA1 kinase domain 1 (unknown origin) assessed as residual enzyme activity at 10 uM by Ambit kinase binding assay relative to control"}, "Focal adhesion kinase 1": {"biological_target": "Focal adhesion kinase 1 (Homo sapiens, UniProt Q05397)", "assay": "Binding affinity to FAK (unknown origin) assessed as dissociation constant by Ambit kinase binding assay"}, "[14]": {"biological_target": "Insulin receptor-related protein (Homo sapiens, UniProt P14616)", "sequence (P14616 27-742 limits assumed)": "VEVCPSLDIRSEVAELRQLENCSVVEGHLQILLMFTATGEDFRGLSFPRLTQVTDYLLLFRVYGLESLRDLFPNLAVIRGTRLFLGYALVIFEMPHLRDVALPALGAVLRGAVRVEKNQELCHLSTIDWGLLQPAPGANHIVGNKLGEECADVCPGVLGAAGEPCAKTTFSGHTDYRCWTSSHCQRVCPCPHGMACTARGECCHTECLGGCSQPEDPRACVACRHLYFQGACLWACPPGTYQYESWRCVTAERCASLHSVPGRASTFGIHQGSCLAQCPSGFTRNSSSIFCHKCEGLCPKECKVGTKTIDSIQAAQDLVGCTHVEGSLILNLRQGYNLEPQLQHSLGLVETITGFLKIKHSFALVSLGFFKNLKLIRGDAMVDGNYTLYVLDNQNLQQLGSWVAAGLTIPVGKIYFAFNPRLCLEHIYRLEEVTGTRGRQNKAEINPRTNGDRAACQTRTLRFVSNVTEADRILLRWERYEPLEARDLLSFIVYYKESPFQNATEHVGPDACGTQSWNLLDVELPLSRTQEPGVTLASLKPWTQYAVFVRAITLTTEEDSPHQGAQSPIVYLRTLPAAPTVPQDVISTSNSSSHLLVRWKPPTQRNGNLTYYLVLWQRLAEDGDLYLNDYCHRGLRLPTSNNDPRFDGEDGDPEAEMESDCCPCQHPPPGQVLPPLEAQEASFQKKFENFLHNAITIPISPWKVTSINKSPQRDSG", "sequence (P14616 747-1297 limits assumed)": "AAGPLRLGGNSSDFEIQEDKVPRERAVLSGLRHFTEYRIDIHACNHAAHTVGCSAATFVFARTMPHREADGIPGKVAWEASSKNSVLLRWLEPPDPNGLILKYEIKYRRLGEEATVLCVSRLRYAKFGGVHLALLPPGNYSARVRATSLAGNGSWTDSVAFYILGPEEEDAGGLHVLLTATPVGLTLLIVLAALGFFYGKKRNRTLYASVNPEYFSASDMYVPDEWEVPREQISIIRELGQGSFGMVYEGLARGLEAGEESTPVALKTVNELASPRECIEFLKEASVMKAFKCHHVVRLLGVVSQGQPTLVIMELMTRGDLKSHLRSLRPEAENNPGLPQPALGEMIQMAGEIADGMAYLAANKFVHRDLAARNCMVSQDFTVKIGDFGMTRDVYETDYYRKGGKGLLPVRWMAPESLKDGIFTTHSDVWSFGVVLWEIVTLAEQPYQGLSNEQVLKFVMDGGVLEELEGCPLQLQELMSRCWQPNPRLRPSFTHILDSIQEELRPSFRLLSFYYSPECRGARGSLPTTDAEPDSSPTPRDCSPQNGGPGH", "assay": "Binding affinity to INSRR (unknown origin) assessed as dissociation constant by Ambit kinase binding assay"}, "[15]": {"biological_target": "T1, Protein-tyrosine kinase 2-beta", "assay": "Binding affinity to PYK2 (unknown origin) assessed as dissociation constant by Ambit kinase binding assay"}, "HCT-116": {"system": "HCT-116", "assay": "Antiproliferative activity against human HCT-116 cells with p53+/+ at 10 uM measured after 96 hrs in presence of Z-VAD-FMK by Syto60 staining based assay", "type": "functional, cell-based"}, "UTRM10": {"system": "UTRM10", "assay": "Effect on centrosome overduplication in hydroxyurea-treated UTRM10 cells (unknown origin) at 10 to 25 uM incubated for 48 hrs by centrin staining based analysis", "conditions": "dose 10-25 µM"}, "U2OS [16]": {"system": "U2OS", "assay": "Inhibition of anaphase delay in thymidine-treated human U2OS cells expressing H2B-GFP and Plk4 overexpression measured for 30 mins by time lapse imaging analysis", "type": "functional, cell-based", "procedure,_shortened": "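U2OS H2B-GFP cells carrying doxycycline-inducible Plk4. Thymidine 18 h, release into doxycycline (2 μg·ml⁻¹) 10 h, second thymidine 18 h, release 6 h, then 5 μM inhibitor. Time-lapse imaging at 37°C, 5% CO₂ recorded time after NEBD to anaphase. Mean ± SD of 3 independent experiments; Student's t test.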"}, "[17]": {"system": "Proto-oncogene tyrosine-protein kinase receptor Ret (Homo sapiens), P07949 [V804M]", "sequence (P07949 whole entry V804M)": "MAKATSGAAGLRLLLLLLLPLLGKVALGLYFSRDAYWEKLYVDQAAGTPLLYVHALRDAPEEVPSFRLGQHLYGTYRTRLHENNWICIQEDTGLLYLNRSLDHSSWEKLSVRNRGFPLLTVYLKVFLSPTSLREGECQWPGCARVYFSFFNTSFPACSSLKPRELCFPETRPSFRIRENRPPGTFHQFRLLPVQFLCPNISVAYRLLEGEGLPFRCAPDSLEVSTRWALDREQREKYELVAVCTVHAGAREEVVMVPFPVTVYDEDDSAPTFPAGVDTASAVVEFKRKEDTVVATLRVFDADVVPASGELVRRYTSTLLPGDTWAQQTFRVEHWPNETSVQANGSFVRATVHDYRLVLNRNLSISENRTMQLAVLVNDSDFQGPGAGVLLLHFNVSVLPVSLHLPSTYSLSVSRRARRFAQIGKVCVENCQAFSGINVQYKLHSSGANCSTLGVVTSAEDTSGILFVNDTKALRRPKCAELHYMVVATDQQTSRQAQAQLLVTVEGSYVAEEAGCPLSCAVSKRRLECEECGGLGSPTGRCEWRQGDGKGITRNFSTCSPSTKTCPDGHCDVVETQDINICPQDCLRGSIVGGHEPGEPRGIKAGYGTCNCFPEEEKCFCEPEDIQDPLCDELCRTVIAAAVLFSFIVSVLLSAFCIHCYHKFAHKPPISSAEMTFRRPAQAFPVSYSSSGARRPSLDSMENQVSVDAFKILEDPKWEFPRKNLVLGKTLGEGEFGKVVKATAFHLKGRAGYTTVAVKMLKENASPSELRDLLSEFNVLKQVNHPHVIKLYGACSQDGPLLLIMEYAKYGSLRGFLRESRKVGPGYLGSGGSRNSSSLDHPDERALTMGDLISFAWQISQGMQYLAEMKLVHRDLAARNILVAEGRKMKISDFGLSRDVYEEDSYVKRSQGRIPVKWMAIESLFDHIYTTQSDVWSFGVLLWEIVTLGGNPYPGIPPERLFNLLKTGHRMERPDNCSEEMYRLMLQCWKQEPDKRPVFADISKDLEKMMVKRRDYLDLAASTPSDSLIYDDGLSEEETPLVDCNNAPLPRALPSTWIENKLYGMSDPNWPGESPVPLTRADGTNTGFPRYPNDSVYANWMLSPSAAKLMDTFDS", "assay": "Inhibition of RET V804M mutant (unknown origin) assessed as residual enzyme activity at 10 uM by Ambit kinase binding assay relative to control"}, "U2OS [18]": {"system": "U2OS", "assay": "Effect on thymidine-treated human U2OS cell populations after two cell doubling at 10 uM incubated for 4 hrs followed by thymidine release by immunofluorescence imaging analysis", "type": "functional, cell-based"}, "HeLa [19]": {"system": "HeLa", "assay": "Antiproliferative activity against human HeLa cells at 10 uM measured after 96 hrs in presence of Z-VAD-FMK by Syto60 staining based assay", "type": "functional, cell-based"}, "U2OS [20]": {"system": "U2OS", "assay": "Reversal of nocodazole-induced mitotic arrest in human U2OS cells assessed as decrease in cyclin B level at 10 uM incubated for 4 hrs in presence of MG132 by immunoblot analysis", "type": "functional, cell-based"}, "U2OS [21]": {"system": "U2OS", "assay": "Induction of aneuploidy in UTRM10 cells (unknown origin) expressing wild-type LAP-tagged Mps1 at 5 uM treated for 48 hrs by FACS analysis", "type": "functional, cell-based", "procedure,_shortened": "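UTRM10 cells expressing RNAi-resistant LAP-Mps1 WT or M602Q were treated with compound or DMSO for 48 h, then DNA content was analysed by FACS.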"}, "MCF-10A": {"system": "MCF-10A", "assay": "Antiproliferative activity against human MCF-10A cells at 10 uM incubated for 4 days by Syto60 staining based assay", "type": "toxicity, cell-based", "conditions": "96 h, time 4 day", "procedure,_shortened": "(§1)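 Proliferation read by Syto60 nucleic acid stain fluorescence (excitation 635 nm, emission 695 nm) after treatment for up to 96 h. Each time point normalized to its DMSO control. Mean ± SD from 4 independent experiments. Cells kept at 37°C, 5% CO2 in 10% FBS-supplemented medium.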"}, "Activated CDC42 kinase 1": {"biological_target": "Activated CDC42 kinase 1 (Homo sapiens, UniProt Q07912)", "assay": "Binding affinity to TNK2 (unknown origin) assessed as dissociation constant by Ambit kinase binding assay"}, "[22]": {"biological_target": "ALK tyrosine kinase receptor (Homo sapiens, UniProt Q9UM73)", "assay": "Binding affinity to ALK (unknown origin) assessed as dissociation constant by Ambit kinase binding assay"}, "HeLa [23]": {"system": "HeLa", "assay": "Antiproliferative activity against human HeLa cells at 10 uM incubated for 4 days by Syto60 staining based assay", "type": "functional, cell-based", "conditions": "time 4.0 day", "procedure,_shortened": "as §1"}, "[24]": {"biological_target": "Dual specificity protein kinase CLK1 (Homo sapiens, UniProt P49759)", "sequence (P49759 whole entry)": "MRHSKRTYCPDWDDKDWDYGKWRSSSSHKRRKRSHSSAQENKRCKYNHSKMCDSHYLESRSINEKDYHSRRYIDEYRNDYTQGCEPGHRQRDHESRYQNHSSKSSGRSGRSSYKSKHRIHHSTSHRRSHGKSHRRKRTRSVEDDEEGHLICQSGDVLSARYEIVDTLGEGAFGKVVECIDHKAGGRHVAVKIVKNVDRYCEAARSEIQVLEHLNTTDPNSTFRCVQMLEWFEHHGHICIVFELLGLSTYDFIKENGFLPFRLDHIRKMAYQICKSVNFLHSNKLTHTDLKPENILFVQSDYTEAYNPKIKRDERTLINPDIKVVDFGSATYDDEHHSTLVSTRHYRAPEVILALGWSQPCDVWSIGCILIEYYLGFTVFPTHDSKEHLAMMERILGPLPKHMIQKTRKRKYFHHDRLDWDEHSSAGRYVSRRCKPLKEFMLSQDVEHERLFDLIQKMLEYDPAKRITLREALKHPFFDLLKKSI", "assay": "Binding affinity to CLK1 (unknown origin) assessed as dissociation constant by Ambit kinase binding assay"}}, "note": "Calls of active or inactive are those of the source. The rule behind the calls is not given here."}
{"smiles": "O=C1c2ccccc2-c2n[nH]c3cccc1c23", "values": [{"measurement": "Activity", "setting": "[1]", "value": 3, "unit": "%"}, {"measurement": "Activity", "setting": "[2]", "value": 1.8, "unit": "%"}, {"measurement": "Activity", "setting": "[3]", "value": 12, "unit": "%"}, {"measurement": "Activity", "setting": "[4]", "value": 2.6, "unit": "%"}, {"measurement": "Activity", "setting": "[5]", "value": 28, "unit": "%"}, {"measurement": "Activity", "setting": "[6]", "value": 32, "unit": "%"}, {"measurement": "Activity", "setting": "[7]", "value": 15, "unit": "%"}, {"measurement": "Activity", "setting": "[8]", "value": 14, "unit": "%"}, {"measurement": "Activity", "setting": "[9]", "value": 24, "unit": "%"}]}
{"smiles": "COc1cc(N2CCC(O)CC2)ccc1Nc1cc(Nc2ccccc2S(=O)(=O)C(C)C)c2cc[nH]c2n1", "values": [{"measurement": "Activity", "setting": "U2OS [10]", "value": "inactive"}, {"measurement": "Activity", "setting": "[11]", "value": 0.1, "unit": "%"}, {"measurement": "inhibition at 10 µM", "setting": "[12]", "value": "~40", "unit": "%"}, {"measurement": "Activity", "setting": "[13]", "value": 29, "unit": "%"}, {"measurement": "Kd", "setting": "Focal adhesion kinase 1", "value": 0.44, "unit": "µM"}, {"measurement": "Kd", "setting": "[14]", "value": 1.2, "unit": "µM"}, {"measurement": "Kd", "setting": "[15]", "value": 0.28, "unit": "µM"}, {"measurement": "Activity", "setting": "HCT-116", "value": "Active"}, {"measurement": "Activity", "setting": "UTRM10", "value": "inactive"}, {"measurement": "inhibition", "setting": "U2OS [16]", "value": "Active"}, {"measurement": "Activity", "setting": "[17]", "value": 0.5, "unit": "%"}, {"measurement": "Activity", "setting": "U2OS [18]", "value": "inactive"}, {"measurement": "Activity", "setting": "HeLa [19]", "value": "Active"}, {"measurement": "Activity", "setting": "U2OS [20]", "value": "inactive"}, {"measurement": "Activity", "setting": "U2OS [21]", "value": "Active"}, {"measurement": "Activity", "setting": "MCF-10A", "value": "Toxic"}, {"measurement": "Kd", "setting": "Activated CDC42 kinase 1", "value": 3.1, "unit": "µM"}, {"measurement": "Kd", "setting": "[22]", "value": 0.021, "unit": "µM"}, {"measurement": "Activity", "setting": "HeLa [23]", "value": "Active"}, {"measurement": "Kd", "setting": "[24]", "value": 1.9, "unit": "µM"}]}
